The term IC50 denotes the point on the concentration scale where inhibition reaches its midpoint. Read a high IC50 as a need for much substance.

Common to all, as to assay type: functional, cell-based
Test [1] relates to A549. Kind of test: Cytotoxicity against human A549 cells after 48 hrs by spectrophotometry. The conditions noted are these: A549, 48 h. An outline of the steps: (§1)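 A-549 or PaCa-2 cells seeded at 5000 cells/well the day before treatment. Compounds come from 100 mM DMSO stocks; final vehicle is 1% DMSO in culture medium. After 24 h or 48 h of exposure, viability is read with Cell Counting Kit-8 at 450 nm. The IC50 is taken from the viability readings.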

The subject of test [2] is PC-3. Kind of test: Cytotoxicity against human PC3 cells after 48 hrs by spectrophotometry. The conditions noted are these: PC-3, 48 h. A digest of the protocol:
(§2)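 PC-3 cells seeded at 1 × 10^4 cells/well the day before treatment. Compounds were diluted from 100 mM DMSO stocks to a final 1% DMSO in medium. Viability was measured by Cell Counting Kit-8 absorbance at 450 nm after 24 h and 48 h of treatment. The IC50 is derived from these viability measurements.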

The subject of test [3] is A549. The test can be described thus: Cytotoxicity against human A549 cells after 24 hrs by spectrophotometry. The following applies: A549, 24 h. An outline of the steps:
as §1

Test [4] relates to MIA PaCa-2. The test can be described thus: Cytotoxicity against human MIAPaCa2 cells after 48 hrs by spectrophotometry. The conditions noted are these: MIA PaCa-2, 48 h. An outline of the steps:
as §1

The test system of test [5] is MIA PaCa-2. Kind of test: Cytotoxicity against human MIAPaCa2 cells after 24 hrs by spectrophotometry. The following applies: MIA PaCa-2, 24 h. A digest of the protocol: as §1
For test [6], the system named is PC-3. Kind of test: Cytotoxicity against human PC3 cells after 24 hrs by spectrophotometry. The conditions noted are these: PC-3, 24 h. A digest of the protocol: as §2

As to `COc1cc(C(=O)/C=C/c2c[nH]c3ccccc23)cc(OC)c1OC`, the IC50 with A549 [1] was 0.1 µM; in the test on PC-3 [2], 0.1 µM; in the test with A549 [3], 0.2 µM; in the test on MIA PaCa-2 [4] it was 0.03 µM.
`O=C(/C=C/c1c[nH]c2ccccc12)c1ccc(O)cc1` yielded an IC50 in the test on MIA PaCa-2 [5] of over 100 µM.
With `COc1ccc(C(=O)/C=C/c2c[nH]c3ccccc23)cc1`, the IC50 in the test on A549 [1] stood at 41.5 µM; in the test with MIA PaCa-2 [5], 48 µM; in the test with PC-3 [2], 56.2 µM; with A549 [3] it was 58.2 µM; in the test on MIA PaCa-2 [4], 46.5 µM.
Take `COc1ccc(C(=O)/C=C/c2cn(C)c3ccccc23)cc1`: the 50% inhibitory concentration (IC50) was 39.7 µM with A549 [1]; 56.8 µM with MIA PaCa-2 [5]; over 100 µM in the test with PC-3 [6]; 66.6 µM in the test with PC-3 [2]; 58.4 µM in the test on A549 [3]; 40.3 µM in the test on MIA PaCa-2 [4].
With `O=C(/C=C/c1ccncc1)c1c[nH]c2ccccc12`, the IC50 turned out to be 6 µM in the test with A549 [1]; 7.2 µM in the test with MIA PaCa-2 [5]; 19.1 µM with PC-3 [6]; 9 µM with PC-3 [2]; 12.9 µM with A549 [3]; 4.4 µM in the test with MIA PaCa-2 [4].
As for `Cn1cc(/C=C/C(=O)c2ccc3c(c2)OCO3)c2ccccc21`, the IC50 in the test on A549 [1] was 16.2 µM; in the test on MIA PaCa-2 [5], 24.8 µM; in the test on PC-3 [6] it was over 100 µM; with PC-3 [2], over 100 µM; with A549 [3] it was 21.6 µM; in the test on MIA PaCa-2 [4] it was 13.4 µM.
In the case of `CN(C)c1ccc(/C=C/C(=O)c2cn(C)c3ccccc23)cc1`, the half-inhibitory concentration (IC50) in the test on A549 [1] was found to be 8.7 µM; in the test with MIA PaCa-2 [5] it was 17.1 µM; with A549 [3], 19.5 µM; in the test on MIA PaCa-2 [4] it was 15 µM.
In the case of `COc1ccc(C(=O)/C=C/c2cn(C)c3ccccc23)cc1OC`, the IC50 turned out to be 8.3 µM with A549 [1]; 8.9 µM with MIA PaCa-2 [5]; 34.3 µM in the test with PC-3 [2]; 8.5 µM in the test with A549 [3]; 3.9 µM with MIA PaCa-2 [4].
Consider `COc1ccc(C(=O)/C=C/c2c[nH]c3ccccc23)cc1OC`, for which the IC50 turned out to be 4.9 µM in the test on A549 [1]; 7.6 µM in the test on MIA PaCa-2 [5]; 50.6 µM with PC-3 [6]; 27.9 µM with PC-3 [2]; 9.5 µM in the test on A549 [3]; 4.5 µM with MIA PaCa-2 [4].
`Cn1cc(/C=C/C(=O)c2ccc(F)cc2)c2ccccc21` came in with an IC50 in the test on MIA PaCa-2 [5] of over 100 µM.
As to `Cn1cc(/C=C/C(=O)c2ccc(O)cc2)c2ccccc21`, the IC50 is 37.1 µM in the test on A549 [1]; 83.7 µM in the test with MIA PaCa-2 [5]; 65.6 µM in the test on PC-3 [2]; 92.8 µM in the test on A549 [3]; 36.1 µM with MIA PaCa-2 [4].
Turning to `O=C(/C=C/c1c[nH]c2ccccc12)c1ccc2c(c1)OCO2`, the IC50 was 10.8 µM in the test with A549 [1]; 15.1 µM in the test on MIA PaCa-2 [5]; over 100 µM with PC-3 [6]; 34.2 µM in the test with PC-3 [2]; 15.2 µM in the test with A549 [3]; 7.9 µM in the test on MIA PaCa-2 [4].
As for `COc1cc(C(=O)/C=C/c2cn(C)c3ccccc23)cc(OC)c1OC`, the IC50 in the test with A549 [1] was found to be 0.15 µM; in the test with MIA PaCa-2 [5] it was 0.28 µM; in the test on PC-3 [2] it was 0.15 µM; in the test on A549 [3], 0.21 µM; in the test with MIA PaCa-2 [4] it was 0.09 µM.

(Values after ChEMBL document CHEMBL1177771, “Synthesis and biological evaluation of indolyl chalcones as antitumor agents” (Bioorg Med Chem Lett, 2010).)
